The values below come from ChEMBL document CHEMBL1145782, “Systematic development of high affinity bis(ammonio)alkane-type allosteric enhancers of muscarinic ligand binding” (J Med Chem, 2003).

Each structure is given as a SMILES string.

Test [1] has as its target T1, Muscarinic acetylcholine receptor M2 (Sus scrofa) (UniProt P06199).
T1 sequence (whole entry): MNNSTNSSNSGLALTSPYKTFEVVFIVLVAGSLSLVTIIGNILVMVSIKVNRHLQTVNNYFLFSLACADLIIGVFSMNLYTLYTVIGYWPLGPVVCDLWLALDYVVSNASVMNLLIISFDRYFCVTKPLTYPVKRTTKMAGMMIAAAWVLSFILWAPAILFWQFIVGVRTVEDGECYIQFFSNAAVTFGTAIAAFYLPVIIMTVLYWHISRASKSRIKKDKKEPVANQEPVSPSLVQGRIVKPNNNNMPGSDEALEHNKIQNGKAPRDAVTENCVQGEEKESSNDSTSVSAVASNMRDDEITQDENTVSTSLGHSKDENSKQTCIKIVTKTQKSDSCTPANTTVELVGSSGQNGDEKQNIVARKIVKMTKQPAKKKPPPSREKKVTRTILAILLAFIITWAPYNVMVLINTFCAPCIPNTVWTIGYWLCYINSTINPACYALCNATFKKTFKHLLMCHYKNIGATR
Briefly: Cooperativity factor pAlpha at porcine heart ventricle muscarinic acetylcholine receptor M2. An outline of the steps: (§1)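 Pig heart ventricle homogenates in 2.7 mM MgHPO4, 45 mM Tris-HCl, pH 7.3, 37 °C; [3H]NMS 0.20 nM with increasing test compound concentrations; incubation 180–530 min, calculated to reach equilibrium. Nonspecific binding with 1 μM atropine; bound label separated by rapid vacuum filtration onto glass filters and counted by liquid scintillation. Affinities for free and NMS-occupied receptor derived from binding curves.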

The target of test [2] is T1, Muscarinic acetylcholine receptor M2 (Sus scrofa). Briefly: Tested for binding of [3H]N-methylscopolamine ([3H]NMS) at porcine heart ventricle muscarinic acetylcholine receptor M2 expressed as -logKa. An outline of the steps:
as §1

For test [3], the target named is T2, Muscarinic acetylcholine receptor M2 (Sus scrofa, UniProt P06199).
T2 sequence (P06199 whole entry): T1 sequence (whole entry)
The test can be described thus: Effective concentration required to inhibit dissociation of [3H]NMS from porcine heart ventricles muscarinic acetylcholine receptor M2. An outline of the steps: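 [3H]NMS dissociation in pig heart ventricle homogenates, Mg/Tris buffer pH 7.3, 37 °C. Membranes equilibrated 30 min with 0.2 nM [3H]NMS, then 1 μM atropine added alone or with various test compound concentrations. Either complete time courses over 120 min or two-point measurement (0 and 10 min); monoexponential apparent k-1 by nonlinear regression; filtration and scintillation counting.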

Test [4] has as its target T1, Muscarinic acetylcholine receptor M2 (Sus scrofa). Briefly: Binding affinity for [3H]NMS-occupied muscarinic acetylcholine receptor M2 from porcine heart ventricle. An outline of the steps: as §1

As a reminder, the EC50 is the concentration needed to bring the measured effect to its halfway point. Read a high EC50 as a less potent agent. In test [1], `Cc1ccc2c(c1)C(=O)N(CC(C)(C)C[N+](C)(C)CCCCCC[N+](C)(C)CC(C)(C)CN1C(=O)c3cccc4cccc(c34)C1=O)C2=O` returned a pAlpha of 0.29. In test [2], this compound came in with a -logKa of 7.9. Further, in test [3], the EC50 is 14.1 nM. In addition, the p alphaKa in test [4] amounted to 8.19.
Taken in the same sequence, the figures for `Cc1ccc2c(c1)C(=O)N(CCC[N+](C)(C)CCCCCC[N+](C)(C)CCCN1C(=O)c3ccccc3C1=O)C2=O` were -0.31, 6.73, 324 nM and 6.42.
On the same counts, the results for `Cc1ccc2c(c1)C(=O)N(CC(C)(C)C[N+](C)(C)CCCCCC[N+](C)(C)CC(C)(C)CN1C(=O)c3ccccc3C1=O)C2=O` are 0.17, 6.73, 120 nM and 6.9.
Taken in the same sequence, the figures for `C[N+](C)(CCCCCC[N+](C)(C)CCCN1C(=O)c2nccnc2C1=O)CCCN1C(=O)c2nccnc2C1=O` were -0.44, 5.44, 6310 nM and 5.
For the compound `Cc1ccc2c(c1)C(=O)N(CCC[N+](C)(C)CCCCCC[N+](C)(C)CC(C)(C)CN1C(=O)c3cccc4cccc(c34)C1=O)C2=O`, in test [1], the pAlpha came to 0.32. Also, in test [2], the -logKa was 7.9. In addition, in test [3], the EC50 was 7.59 nM. This compound showed a p alphaKa in test [4] of 8.23.
On the same counts, the results for `C[N+](C)(CCCCCC[N+](C)(C)CCCN1C(=O)c2ccc(C(F)(F)F)cc2C1=O)CCCN1C(=O)c2ccc(C(F)(F)F)cc2C1=O` are -0.22, 6.37, 447 nM and 6.15.
On the same counts, the results for `Cc1ccc2c(c1)C(=O)N(CC(C)(C)C[N+](C)(C)CCCCCC[N+](C)(C)CC(C)(C)CN1C(=O)c3ccc(C)cc3C1=O)C2=O` are 0.17, 7.21, 46.8 nM and 7.38.
On the same counts, the results for `C[N+](C)(CCCCCC[N+](C)(C)CCCN1C(=O)c2cccc3cccc(c23)C1=O)CCCN1C(=O)c2ccccc2C1=O` are -0.2, 7.24, 115 nM and 7.04.
Regarding `C[N+](C)(CCCCCC[N+](C)(C)CCCN1C(=O)c2cc(F)c(F)cc2C1=O)CCCN1C(=O)c2ccccc2C1=O`, the pAlpha in test [1] was -0.37. The -logKa in test [2] turned out to be 6.68. In test [3], the EC50 was 457 nM. The compound also displayed a p alphaKa in test [4] of 6.31.
